The subject of series [1] is Rattus norvegicus. The experiment in a line: Antiinflammatory activity against carrageenan-induced hind paw oedema in Charles foster rat assessed as inhibition of paw oedema at 50 mg/kg, po after 1 hr. Format: functional. Also on record: scale not given: the % may be the effect or the level left. Summed up: (§1)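 Charles-Foster albino rats of either sex, no pregnant females, 70–95 days old, 100–150 g. Oral dose of 25, 50 or 100 mg/kg given 1 h before carrageenan. Carrageenan was a fresh 1% suspension in 0.9% saline, 0.05 mL under the plantar aponeurosis of the right hind paw. Paw volume measured by plethysmometer before and 3 h after carrageenan. Result is percent inhibition of oedema.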

The test system of series [2] is Mus musculus. Put plainly: Analgesic activity in Albino mouse assessed as number of acetic acid-induced writhing at 50 mg/kg, po after 30 min. Format: functional.
The nature of series [3]: Acute toxicity in albino mouse assessed as percent mortality after 24 hrs. The format is organism-based. The settings on record: in vivo, read-out: ALD50.
Series [4] concerns Rattus norvegicus. The experiment in a line: Antiinflammatory activity against carrageenan-induced hind paw oedema in Charles foster rat assessed as inhibition of paw oedema at 25 mg/kg, po after 1 hr. The format is functional. Also on record: scale not given: the % may be the effect or the level left. Summed up: as §1
(In general: In the carrageenan paw model, swelling and tenderness develop within hours.)

Series [5] concerns Rattus norvegicus. The experiment in a line: Antiinflammatory activity against carrageenan-induced hind paw oedema in Charles foster rat assessed as inhibition of paw oedema at 100 mg/kg, po after 1 hr. Format: functional. More on the design: scale not given: the % may be the effect or the level left. The method, boiled down:
as §1

Series [6] has as its system Mus musculus. The experiment in a line: Analgesic activity in Albino mouse assessed as number of acetic acid-induced writhing at 25 mg/kg, po after 30 min. The format is functional.
The subject of series [7] is Mus musculus. The experiment in a line: Analgesic activity in Albino mouse assessed as number of acetic acid-induced writhing at 100 mg/kg, po after 30 min. Format: functional.
Series [8] is filed under the species Rattus norvegicus. Put plainly: Ulcerogenic activity in 24 hrs fasted Charles foster rat. Format: functional. Summed up: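 Albino rats fasted 24 h, then given compound. Killed 8 h after dosing. Stomach and small intestine examined for hyperaemia, epithelial shedding, petechial or frank haemorrhage, and erosion or ulceration with or without perforation. Any one of these counted as ulcerogenic. Route reported as i.p. for the UD50.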

Some results are limits rather than exact numbers.

For `COc1ccc(/C=N/NCc2nc3ccc(Br)cc3c(=O)n2-c2nc(-c3ccc(Cl)cc3)cs2)cc1`, the values for the Activity in the series with Rattus norvegicus [1] and in the series with Mus musculus [2] were 23.29% and 21.69%, respectively. Further, the LD50 at 24 h in series [3] is over 1000 mg/kg.
The matching figures for `O=C1C(Cl)C(c2ccc(Cl)cc2)N1NCc1nc2ccc(Br)cc2c(=O)n1-c1nc(-c2ccc(Cl)cc2)cs1` (centres undefined): 33.07%, 32.62% and over 1000 mg/kg.
The matching figures for `O=c1c2cc(Br)ccc2nc(CN/N=C/c2ccc(Cl)cc2)n1-c1nc(-c2ccc(Cl)cc2)cs1`: 25.12%, 23.42% and over 1000 mg/kg.
Take `O=C1CSC(c2ccccc2Cl)N1NCc1nc2ccc(Br)cc2c(=O)n1-c1nc(-c2ccc(Cl)cc2)cs1` (centres undefined): the Activity in the series on Rattus norvegicus [1] worked out at 38.35%; in the series on Rattus norvegicus [4], 17.84%; with Rattus norvegicus [5], 67.45%; with Mus musculus [2], 37.36%; with Mus musculus [6] it was 14.22%; in the series with Mus musculus [7], 61.12%. The molecule further registered a UD50 in the series listed under Rattus norvegicus [8] of 195.6 mg/kg. Moreover, the LD50 at 24 h in series [3] is over 1000 mg/kg.
Turning to `CN(C)c1ccc(/C=N/NCc2nc3ccc(Br)cc3c(=O)n2-c2nc(-c3ccc(Cl)cc3)cs2)cc1`, the Activity in the series on Rattus norvegicus [1] was determined as 17.88%; in the series with Mus musculus [2], 16.84%. In series [3], the LD50 at 24 h was over 1000 mg/kg.
The corresponding values for `Cc1ccc(C2SCC(=O)N2NCc2nc3ccc(Br)cc3c(=O)n2-c2nc(-c3ccc(Cl)cc3)cs2)cc1` (centres undefined) are 34.25%, 32.87% and over 1000 mg/kg.
The corresponding values for `O=C1C(Cl)C(c2ccc(O)cc2)N1NCc1nc2ccc(Br)cc2c(=O)n1-c1nc(-c2ccc(Cl)cc2)cs1` (centres undefined) are 30.65%, 29.92% and over 1000 mg/kg.
The matching figures for `CN(C)c1ccc(C2SCC(=O)N2NCc2nc3ccc(Br)cc3c(=O)n2-c2nc(-c3ccc(Cl)cc3)cs2)cc1` (centres undefined): 32.89%, 28.76% and over 1000 mg/kg.
Consider `O=C1CSC(c2ccc(Cl)cc2)N1NCc1nc2ccc(Br)cc2c(=O)n1-c1nc(-c2ccc(Cl)cc2)cs1` (centres undefined), for which the Activity in the series on Rattus norvegicus [1] came to 37.06%; in the series with Mus musculus [2], 36.26%. Besides, in series [3], the LD50 at 24 h was over 1000 mg/kg.
The corresponding values for `COc1ccc(C2C(Cl)C(=O)N2NCc2nc3ccc(Br)cc3c(=O)n2-c2nc(-c3ccc(Cl)cc3)cs2)cc1` (centres undefined) are 31.67%, 30.67% and over 1000 mg/kg.
The matching figures for `O=c1c2cc(Br)ccc2nc(CN/N=C/c2ccccc2Cl)n1-c1nc(-c2ccc(Cl)cc2)cs1`: 26.44%, 24.68% and over 1000 mg/kg.
The matching figures for `O=C1CSC(c2ccc(O)cc2)N1NCc1nc2ccc(Br)cc2c(=O)n1-c1nc(-c2ccc(Cl)cc2)cs1` (centres undefined): 35.13%, 33% and over 1000 mg/kg.
As for `O=c1c2cc(Br)ccc2nc(CN/N=C/c2ccccc2)n1-c1nc(-c2ccc(Cl)cc2)cs1`, the Activity with Rattus norvegicus [1] came to 18.75%; in the series on Mus musculus [2], 17.12%. Also, in series [3], the LD50 at 24 h is over 1000 mg/kg.
The corresponding values for `O=C1CSC(c2ccccc2)N1NCc1nc2ccc(Br)cc2c(=O)n1-c1nc(-c2ccc(Cl)cc2)cs1` (centres undefined) are 33.88%, 32.45% and over 1000 mg/kg.
The corresponding values for `O=c1c2cc(Br)ccc2nc(CN/N=C/c2ccc(O)cc2)n1-c1nc(-c2ccc(Cl)cc2)cs1` are 20.23%, 18.96% and over 1000 mg/kg.
`COc1ccccc1C1SCC(=O)N1NCc1nc2ccc(Br)cc2c(=O)n1-c1nc(-c2ccc(Cl)cc2)cs1` (centres undefined): the Activity in the series on Rattus norvegicus [1] is recorded as 36.98%; in the series with Mus musculus [2], 35.43%. For the same molecule, in series [3], the LD50 at 24 h was over 1000 mg/kg.
The matching figures for `Cc1ccc(C2C(Cl)C(=O)N2NCc2nc3ccc(Br)cc3c(=O)n2-c2nc(-c3ccc(Cl)cc3)cs2)cc1` (centres undefined): 29.88%, 29.12% and over 1000 mg/kg.
The matching figures for `CN(C)c1ccc(C2C(Cl)C(=O)N2NCc2nc3ccc(Br)cc3c(=O)n2-c2nc(-c3ccc(Cl)cc3)cs2)cc1` (centres undefined): 28.55%, 27.35% and over 1000 mg/kg.
The matching figures for `COc1ccccc1/C=N/NCc1nc2ccc(Br)cc2c(=O)n1-c1nc(-c2ccc(Cl)cc2)cs1`: 24.66%, 22.18% and over 1000 mg/kg.
Take `CCCCC1C(=O)N(c2ccccc2)N(c2ccccc2)C1=O` [PHENYLBUTAZONE]: the Activity came out at 38.9% with Rattus norvegicus [1]; 18.46% with Rattus norvegicus [4]; 66.58% in the series on Rattus norvegicus [5]; 36.5% in the series with Mus musculus [2]; 16.3% in the series on Mus musculus [6]; 60.23% in the series with Mus musculus [7]. In the series filed under Rattus norvegicus [8], this molecule had a UD50 of 66.6 mg/kg.
For `Cc1ccc(/C=N/NCc2nc3ccc(Br)cc3c(=O)n2-c2nc(-c3ccc(Cl)cc3)cs2)cc1`, the Activity worked out at 19.14% with Rattus norvegicus [1] and 18.52% with Mus musculus [2]. Moreover, the LD50 at 24 h in series [3] was over 1000 mg/kg.
The corresponding values for `O=C1C(Cl)C(c2ccccc2Cl)N1NCc1nc2ccc(Br)cc2c(=O)n1-c1nc(-c2ccc(Cl)cc2)cs1` (centres undefined) are 34.21%, 34.11% and over 1000 mg/kg.
For `COc1ccccc1C1C(Cl)C(=O)N1NCc1nc2ccc(Br)cc2c(=O)n1-c1nc(-c2ccc(Cl)cc2)cs1` (centres undefined), the Activity is 32.45% in the series with Rattus norvegicus [1] and 31.89% in the series with Mus musculus [2]. Also, the LD50 at 24 h in series [3] was over 1000 mg/kg.
In the case of `O=C1C(Cl)C(c2ccccc2)N1NCc1nc2ccc(Br)cc2c(=O)n1-c1nc(-c2ccc(Cl)cc2)cs1` (centres undefined), the Activity turned out to be 29.16% with Rattus norvegicus [1] and 28.59% in the series on Mus musculus [2]. For the same molecule, the LD50 at 24 h in series [3] was over 1000 mg/kg.
The corresponding values for `COc1ccc(C2SCC(=O)N2NCc2nc3ccc(Br)cc3c(=O)n2-c2nc(-c3ccc(Cl)cc3)cs2)cc1` (centres undefined) are 36.11%, 34.27% and over 1000 mg/kg.

The values above are taken from ChEMBL document CHEMBL1139170, “Synthesis of 3-[4'-(p-chlorophenyl)-thiazol-2'-yl]-2-[(substituted azetidinone/thiazolidinone)-aminomethyl]-6-bromoquinazolin-4-ones as anti-inflammatory agent” (Bioorg Med Chem, 2007).
